Assay results as given in ChEMBL document CHEMBL1240472, “Hypervalent iodine(III) mediated synthesis of novel unsymmetrical 2,5-disubstituted 1,3,4-oxadiazoles as antibacterial and antifungal agents” (2010).
In brackets after ≈: the same amount, converted by molar mass.

Assays:
Staphylococcus aureus [1] = experiment: Antimicrobial activity against Staphylococcus aureus MTCC 96 […]; format: functional
Bacillus subtilis [2] = experiment: Antimicrobial activity against Bacillus subtilis MTCC 121 […]; format: functional
Escherichia coli [3] = experiment: Antimicrobial activity against Escherichia coli MTCC 1652 by microdilution assay; format: functional; settings: in the assay text read “macrodilution” for “microdilution”
Summary of the method: (§1)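 MIC determined in µg/ml by the macrodilution method, only for compounds active in the primary diffusion screen. Results are means of three replicates.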

Pseudomonas aeruginosa [4] = experiment: Antimicrobial activity against Pseudomonas aeruginosa MTCC 741 by microdilution assay; format: functional; settings: in the assay text read “macrodilution” for “microdilution”; summary of the method: as §1
Escherichia coli [5] = experiment: Antimicrobial activity against Escherichia coli MTCC 1652 by […]; format: functional
Pseudomonas aeruginosa [6] = experiment: Antimicrobial activity against Pseudomonas aeruginosa MTCC 741 after 24 hrs by […]; format: functional
Summary of the method: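 Agar well diffusion assay (8 mm wells). Inhibition zone diameter read in mm, with the well diameter included in the value. Results are means of three replicates.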

Aspergillus niger = experiment: Antimicrobial activity against Aspergillus niger assessed as inhibition of mycelial growth by poisoned food method; format: functional; also: test concentration or dose not given here
Aspergillus flavus = experiment: Antimicrobial activity against Aspergillus flavus assessed as inhibition of mycelial growth by poisoned food method; format: functional; also: test concentration or dose not given here
Bacillus subtilis [7] = experiment: Antimicrobial activity against Bacillus subtilis MTCC 121 by agar well diffusion method; also: test concentration or dose not given here
Staphylococcus aureus [8] = experiment: Antimicrobial activity against Staphylococcus aureus MTCC 96 after by agar well diffusion method; also: test concentration or dose not given here
For IZ in this document: test concentration or dose not given here.

SMILES | MIC (Staphylococcus aureus [1]) [µg/mL] | MIC (Bacillus subtilis [2]) [µg/mL] | MIC (Escherichia coli [3]) [µg/mL] | MIC (Pseudomonas aeruginosa [4]) [µg/mL] | inhibition zone (IZ) (Escherichia coli [5]) [mm] | inhibition zone (IZ) (Pseudomonas aeruginosa [6]) [mm] | inhibition (INH) (Aspergillus niger) [%] | inhibition (INH) (Aspergillus flavus) [%] | inhibition zone (IZ) (Bacillus subtilis [7]) [mm] | inhibition zone (IZ) (Staphylococcus aureus [8]) [mm]
O=[N+]([O-])c1ccc(-n2cc(-c3nnc(-c4ccccc4)o3)c(-c3ccc(F)cc3)n2)cc1 | 32 (≈ 74.9 µM) | 8 (≈ 18.7 µM) | 64 (≈ 150 µM) | 128 (≈ 299 µM) | 20 | 16.6 | 44.4 | 55.5 | 24.3 | 21.3
O=[N+]([O-])c1ccc(-n2cc(-c3nnc(-c4ccccc4)o3)c(-c3ccccc3)n2)cc1 | 64 (≈ 156 µM) | 8 (≈ 19.5 µM) | 128 (≈ 313 µM) | > 128 | 18.6 | 15.3 | 66.6 | 66.6 | 24.3 | 20.6
Cc1ccc(-c2nn(-c3ccccc3)cc2-c2nnc(-c3ccccc3)o2)cc1 | 128 (≈ 338 µM) | 16 (≈ 42.3 µM) | > 128 | > 128 | 15.6 | 13.6 | 66.6 | 61.1 | 21.6 | 18.3
O=[N+]([O-])c1ccc(-c2nn(-c3ccccc3)cc2-c2nnc(-c3ccccc3)o2)cc1 | 8 (≈ 19.5 µM) | 16 (≈ 39.1 µM) | > 128 | > 128 | 15.6 | 14.3 | 50 | 61.1 | 21.6 | 23.3
O=[N+]([O-])c1ccc(-c2nn(-c3ccc([N+](=O)[O-])cc3)cc2-c2nnc(-c3ccccc3)o2)cc1 | 16 (≈ 35.2 µM) | 8 (≈ 17.6 µM) | 128 (≈ 282 µM) | > 128 | 18.3 | 14.6 | 55.5 | 44.4 | 23.6 | 22.6
O=C(O)c1cn(C2CC2)c2cc(N3CCNCC3)c(F)cc2c1=O [CIPROFLOXACIN] | 5 (≈ 15.1 µM) | 5 (≈ 15.1 µM) | 5 (≈ 15.1 µM) | 5 (≈ 15.1 µM) | – | 22 | – | – | 24 | 26
Brc1ccc(-c2nn(-c3ccccc3)cc2-c2nnc(-c3ccccc3)o2)cc1 | 64 (≈ 144 µM) | 128 (≈ 289 µM) | 128 (≈ 289 µM) | > 128 | 16.6 | 14.6 | 61.1 | 55.5 | 18.3 | 20
OC(Cn1cncn1)(Cn1cncn1)c1ccc(F)cc1F [FLUCONAZOLE] | – | – | – | – | – | – | 81.1 | 77.7 | – | –
c1ccc(-c2nnc(-c3cn(-c4ccccc4)nc3-c3ccccc3)o2)cc1 | 64 (≈ 176 µM) | 128 (≈ 351 µM) | > 128 | > 128 | 14.3 | 13.6 | 44.4 | 61.1 | 18.6 | 20.3
Fc1ccc(-c2nn(-c3ccccc3)cc2-c2nnc(-c3ccccc3)o2)cc1 | 128 (≈ 335 µM) | 32 (≈ 83.7 µM) | > 128 | > 128 | 14.3 | 14.3 | 66.6 | 50 | 20.6 | 18.6
Clc1ccc(-c2nn(-c3ccccc3)cc2-c2nnc(-c3ccccc3)o2)cc1 | 32 (≈ 80.2 µM) | 64 (≈ 160 µM) | > 128 | > 128 | 15.6 | 13.6 | 55.5 | 44.4 | 19.6 | 21.6
COc1ccc(-c2nn(-c3ccccc3)cc2-c2nnc(-c3ccccc3)o2)cc1 | 16 (≈ 40.6 µM) | 32 (≈ 81.1 µM) | 128 (≈ 325 µM) | > 128 | 16.3 | 14 | 44.4 | 66.6 | 20.3 | 22.6
COc1ccc(-c2nn(-c3ccc([N+](=O)[O-])cc3)cc2-c2nnc(-c3ccccc3)o2)cc1 | 8 (≈ 18.2 µM) | 8 (≈ 18.2 µM) | 64 (≈ 146 µM) | 64 (≈ 146 µM) | 20.6 | 18.6 | 55.5 | 50 | 23.6 | 24.3
